# Source: ChEMBL document CHEMBL4765242, “Novel Triapine Derivative Induces Copper-Dependent Cell Death in Hematopoietic Cancers” (J Med Chem, 2019)
# Activity calls are given as the source filed them. The calls are words filed in the database; no cut-off is given here.
# Tests used:
# RS4-11 = test: Potency index, ratio of triapine IC50 to test compound IC50 for human RS4-11 cells assessed as reduction in cell viability incubated for 48 hrs by cell-titer-Glo luminescent cell viability assay; format: functional
# Summary of the method: (§1)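 Cells were exposed to increasing concentrations of triapine or of the test compound in parallel. Viability was read by CellTiter-Glo luminescence 48 h after treatment, relative to vehicle-treated cells. IC50 was fitted by non-linear regression to a standard sigmoidal dose-response model, and the index was taken from the two IC50s.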
# BT-474 = test: Potency index, ratio of triapine IC50 to test compound IC50 for human BT-474 cells assessed as reduction in cell viability incubated for 48 hrs by cell-titer-Glo luminescent cell viability assay; format: functional; summary of the method: as §1
# MV4-11 = test: Induction of ROS generation in human MV4-11 cells assessed as increase in intracellular ROS level at 50 nM incubated for 4 to 8 hrs by MitoSox red dye based flow cytometry analysis; format: functional, cell-based; details: time 4-8 hrs
# Summary of the method: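 MV4;11 cells in 6-well plates given 50 nM compound for 4 or 8 h, then stained with CellROX (intracellular ROS) or MitoSOX (mitochondrial ROS); read by flow cytometry.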
smiles,measurement,setting,value
COc1cc2nc(N/N=C3\CCCc4cccnc43)sc2cc1OC,Ratio IC50,RS4-11,10
same,Ratio IC50,BT-474,10
same,Activity,MV4-11,inactive
